Reference: ChEMBL document CHEMBL3085765, “The synthesis, antiviral, cytostatic and cytotoxic evaluation of a new series of acyclonucleotide analogues with a 1,2,3-triazole linker” (Eur J Med Chem, 2013)

Tests used:
Format in all cases: functional, cell-based
HeLa = assay: Cytostatic activity against human HeLa cells after 3 days by coulter ZI particle counting analysis; details: 72 h
How it was run: (§1)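 Cells seeded in 96-well plates and grown with or without serial dilutions of compound, 2 days for L1210 and 3 days for CEM and HeLa. IC50 taken as concentration inhibiting cell proliferation by 50%.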

L1210 = assay: Cytostatic activity against mouse L1210 cells after 2 days by coulter ZI particle counting analysis; details: L1210, 48 h; how it was run: as §1
CCRF-CEM = assay: Cytostatic activity against human CEM cells after 3 days by coulter ZI particle counting analysis; details: 72 h; how it was run: as §1

Structure (SMILES)	IC50 (HeLa) [µM]	IC50 (L1210) [µM]	IC50 (CCRF-CEM) [µM]
CCOP(=O)(CCn1cc(Cn2cc(C(C)=O)c3ccccc32)nn1)OCC	18	197	11.4
CCOP(=O)(CC(O)Cn1cc(Cn2ccccc2=O)nn1)OCC (centres undefined)	> 200	> 200	> 200
CCOP(=O)(CCCn1cc(Cn2ccccc2=O)nn1)OCC	> 200	> 200	> 200
CCOP(=O)(OCC)C(O)Cn1cc(Cn2ccccc2=O)nn1 (centres undefined)	> 200	> 200	> 200
CCOP(=O)(CCCCn1cc(Cn2ccccc2=O)nn1)OCC	> 200	> 200	> 200
O=c1ccn(Cc2cn(CCCCP(=O)(O)O)nn2)c(=O)[nH]1	> 200	> 200	> 200
CCOP(=O)(OCC)C(O)CCn1cc(Cn2ccccc2=O)nn1 (centres undefined)	> 200	> 200	> 200
CCOP(=O)(CCCCn1cc(Cn2c(Cl)nc3c2c(=O)n(C)c(=O)n3C)nn1)OCC	> 200	> 200	> 200
Nc1ncnc2c1ncn2Cc1cn(CCCCP(=O)(O)O)nn1	> 200	> 200	> 200
CCOP(=O)(CCn1cc(Cn2ncc(=O)[nH]c2=O)nn1)OCC	> 200	> 200	> 200
CCOP(=O)(OCC)C(O)CCn1cc(Cn2c(Cl)nc3c2c(=O)n(C)c(=O)n3C)nn1 (centres undefined)	> 200	> 200	> 200
CCOP(=O)(CCCCn1cc(Cn2cnc3cc(C)c(C)cc32)nn1)OCC	172	> 200	24.7
CCOP(=O)(CCCn1cc(Cn2cnc3c2c(=O)n(C)c(=O)n3C)nn1)OCC	> 200	> 200	> 200
CCOP(=O)(CCn1cc(Cn2ccccc2=O)nn1)OCC	> 200	> 200	> 200
CCOP(=O)(OCC)C(O)Cn1cc(Cn2c(Cl)nc3c2c(=O)n(C)c(=O)n3C)nn1 (centres undefined)	> 200	> 200	> 200
CCOP(=O)(CCCCn1cc(Cn2ccc(=O)[nH]c2=O)nn1)OCC	> 200	> 200	> 200
CCOP(=O)(CC(O)Cn1cc(Cn2cc(C(C)=O)c3ccccc32)nn1)OCC (centres undefined)	97	> 200	43
CCOP(=O)(CC(O)Cn1cc(Cn2c(=O)n(C(=O)c3ccccc3)c(=O)c3ccccc32)nn1)OCC (centres undefined)	> 200	> 200	72
CCOP(=O)(CC(O)Cn1cc(Cn2ncc(=O)[nH]c2=O)nn1)OCC (centres undefined)	> 200	> 200	> 200
CCOP(=O)(OCC)C(O)Cn1cc(Cn2ncc(=O)[nH]c2=O)nn1 (centres undefined)	> 200	> 200	> 200
CCOP(=O)(CCCn1cc(Cn2ncc(=O)[nH]c2=O)nn1)OCC	> 200	> 200	> 200
CCOP(=O)(OCC)C(O)CCn1cc(Cn2c(=O)c3c(ncn3C)n(C)c2=O)nn1 (centres undefined)	> 200	> 200	> 200
CCOP(=O)(CCCCn1cc(Cn2cc(C(C)=O)c3ccccc32)nn1)OCC	> 200	200	12

Structure (SMILES)	IC50 (HeLa) [µM]	IC50 (L1210) [µM]	IC50 (CCRF-CEM) [µM]
CCOP(=O)(CCn1cc(Cn2cnc3cc(C)c(C)cc32)nn1)OCC	> 200	≥ 200	23.4
CCOP(=O)(Cn1cc(Cn2cnc3cc(C)c(C)cc32)nn1)OCC	42	> 200	97
Cc1cc2ncn(Cc3cn(CCCP(=O)(O)O)nn3)c2cc1C	> 200	> 200	> 200
CCOP(=O)(Cn1cc(Cn2c(=O)c3c(ncn3C)n(C)c2=O)nn1)OCC	≥ 149	> 200	> 200
O=C(c1ccccc1)n1c(=O)c2ccccc2n(Cc2cn(CCCP(=O)(O)O)nn2)c1=O	> 200	> 200	> 200
CCOP(=O)(CCCCn1cc(Cn2cnc3c(N)ncnc32)nn1)OCC	> 200	> 200	> 200
CCOP(=O)(CC(O)Cn1cc(Cn2c(Cl)nc3c2c(=O)n(C)c(=O)n3C)nn1)OCC (centres undefined)	> 200	> 200	> 200
CCOP(=O)(OCC)C(O)CCn1cc(Cn2ccc(NC(C)=O)nc2=O)nn1 (centres undefined)	> 200	> 200	> 200
CCOP(=O)(CCCCn1cc(Cn2ncc(=O)[nH]c2=O)nn1)OCC	> 200	> 200	> 200
CCOP(=O)(CCCCn1cc(Cn2c(=O)c3c(ncn3C)n(C)c2=O)nn1)OCC	> 200	> 200	> 200
CCOP(=O)(Cn1cc(Cn2c(=O)n(C(=O)c3ccccc3)c(=O)c3ccccc32)nn1)OCC	≥ 89	> 200	≥ 72
CCOP(=O)(CCn1cc(Cn2c(=O)c3c(ncn3C)n(C)c2=O)nn1)OCC	159	> 200	> 200
CCOP(=O)(OCC)C(O)CCn1cc(Cn2ncc(=O)[nH]c2=O)nn1 (centres undefined)	> 200	> 200	> 200
CCOP(=O)(Cn1cc(Cn2cc(C(C)=O)c3ccccc32)nn1)OCC	11	72	2.78
CCOP(=O)(OCC)C(O)Cn1cc(Cn2cc(C(C)=O)c3ccccc32)nn1 (centres undefined)	> 200	> 200	21
O=C(c1ccccc1)n1c(=O)ccn(Cc2cn(CCCP(=O)(O)O)nn2)c1=O	> 200	> 200	> 200
CCOP(=O)(CCCn1cc(Cn2c(Cl)nc3c2c(=O)n(C)c(=O)n3C)nn1)OCC	> 200	> 200	> 200
CCOP(=O)(Cn1cc(Cn2cnc3c2c(=O)n(C)c(=O)n3C)nn1)OCC	> 200	> 200	> 200
CCOP(=O)(OCC)C(O)CCn1cc(Cn2cc(C(C)=O)c3ccccc32)nn1 (centres undefined)	> 200	124	100
CCOP(=O)(OCC)C(O)CCn1cc(Cn2c(=O)n(C(=O)c3ccccc3)c(=O)c3ccccc32)nn1 (centres undefined)	> 200	> 200	70
CCOP(=O)(CCCCn1cc(Cn2cc(C)c(=O)[nH]c2=O)nn1)OCC	> 200	> 200	> 200
CCOP(=O)(CCCn1cc(Cn2cnc3cc(C)c(C)cc32)nn1)OCC	101	189	14
CCOP(=O)(CCCn1cc(Cn2c(=O)c3c(ncn3C)n(C)c2=O)nn1)OCC	> 200	> 200	> 200

Structure (SMILES)	IC50 (HeLa) [µM]	IC50 (L1210) [µM]	IC50 (CCRF-CEM) [µM]
CCOP(=O)(OCC)C(O)Cn1cc(Cn2c(=O)n(C(=O)c3ccccc3)c(=O)c3ccccc32)nn1 (centres undefined)	> 200	> 200	≥ 77
CCOP(=O)(CCn1cc(Cn2cnc3c2c(=O)n(C)c(=O)n3C)nn1)OCC	> 200	> 200	> 200
CCOP(=O)(CC(O)Cn1cc(Cn2c(=O)c3c(ncn3C)n(C)c2=O)nn1)OCC (centres undefined)	> 200	> 200	> 200
CCOP(=O)(OCC)C(O)CCn1cc(Cn2cnc3cc(C)c(C)cc32)nn1 (centres undefined)	> 200	> 200	163
CCOP(=O)(OCC)C(O)Cn1cc(Cn2cnc3cc(C)c(C)cc32)nn1 (centres undefined)	> 200	> 200	> 200
CCOP(=O)(OCC)C(O)CCn1cc(Cn2cnc3c2c(=O)n(C)c(=O)n3C)nn1 (centres undefined)	> 200	> 200	> 200
CCOP(=O)(Cn1cc(Cn2ccccc2=O)nn1)OCC	> 200	> 200	> 200
CCOP(=O)(CCCCn1cc(Cn2ccc(NC(C)=O)nc2=O)nn1)OCC	> 200	> 200	> 200
CCOP(=O)(OCC)C(O)CCn1cc(Cn2cc(C)c(=O)[nH]c2=O)nn1 (centres undefined)	> 200	> 200	> 200
CCOP(=O)(OCC)C(O)Cn1cc(Cn2c(=O)c3c(ncn3C)n(C)c2=O)nn1 (centres undefined)	> 200	> 200	> 200
CCOP(=O)(OCC)C(O)Cn1cc(Cn2cnc3c2c(=O)n(C)c(=O)n3C)nn1 (centres undefined)	> 200	> 200	> 200
CCOP(=O)(CCCCn1cc(Cn2cnc3c2c(=O)n(C)c(=O)n3C)nn1)OCC	> 200	> 200	> 200
CCOP(=O)(CCCn1cc(Cn2cc(C(C)=O)c3ccccc32)nn1)OCC	19	164	4.54
CCOP(=O)(CC(O)Cn1cc(Cn2cnc3cc(C)c(C)cc32)nn1)OCC (centres undefined)	≥ 150	> 200	78
CCOP(=O)(CC(O)Cn1cc(Cn2cnc3c2c(=O)n(C)c(=O)n3C)nn1)OCC (centres undefined)	> 200	> 200	> 200
CCOP(=O)(CCn1cc(Cn2c(Cl)nc3c2c(=O)n(C)c(=O)n3C)nn1)OCC	200	> 200	> 200
CCOP(=O)(Cn1cc(Cn2ncc(=O)[nH]c2=O)nn1)OCC	> 200	> 200	> 200
Cn1c(=O)c2c(ncn2Cc2cn(CC(O)P(=O)(O)O)nn2)n(C)c1=O (centres undefined)	> 200	> 200	> 200
Cn1c(=O)c2c(nc(Cl)n2Cc2cn(CCCP(=O)(O)O)nn2)n(C)c1=O	> 200	> 200	> 200
Cc1cn(Cc2cn(CCCCP(=O)(O)O)nn2)c(=O)[nH]c1=O	> 200	> 200	> 200
CCOP(=O)(Cn1cc(Cn2c(Cl)nc3c2c(=O)n(C)c(=O)n3C)nn1)OCC	> 200	> 200	> 200
CCOP(=O)(OCC)C(O)CCn1cc(Cn2ccc(=O)[nH]c2=O)nn1 (centres undefined)	> 200	> 200	> 200
